In ChEMBL document CHEMBL1131235, “(R)-(+)-2-[[[3-(Morpholinomethyl)-2H-chromen-8-yl]oxy]methyl] morpholine methanesulfonate: a new selective rat 5-hydroxytryptamine1B receptor antagonist” (J Med Chem, 1998):
pKi: −log10 of the molar value. Several values for one entry are separate records, joined by “and”; a condition that tells them apart may be missing. Identical values can stand only once.

How the values were obtained:
[1] = biological target: T1, 5-hydroxytryptamine receptor 1A (Rattus norvegicus, UniProt P19327); assay: Binding affinity against 5-hydroxytryptamine 1A receptor from rat hippocampus using [3H]8-OH-DPAT as the radioligand.; format: tissue-based
T1 sequence (P19327 whole entry): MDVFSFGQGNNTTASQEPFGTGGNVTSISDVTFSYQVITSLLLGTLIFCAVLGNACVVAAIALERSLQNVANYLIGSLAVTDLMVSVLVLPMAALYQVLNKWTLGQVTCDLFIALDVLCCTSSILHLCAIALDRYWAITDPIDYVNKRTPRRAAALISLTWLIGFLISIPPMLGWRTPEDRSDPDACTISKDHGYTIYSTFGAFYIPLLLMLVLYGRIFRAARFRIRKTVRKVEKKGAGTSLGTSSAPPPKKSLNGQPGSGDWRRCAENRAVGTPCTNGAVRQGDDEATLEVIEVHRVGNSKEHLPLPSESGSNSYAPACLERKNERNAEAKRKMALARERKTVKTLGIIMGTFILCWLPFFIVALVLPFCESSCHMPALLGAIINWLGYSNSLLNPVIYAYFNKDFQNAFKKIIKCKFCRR
Method in brief: (§1)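 Binding by the Jackson et al. method. 5-HT1A used [3H]OH-DPAT on rat hippocampus. α1 used [3H]prazosin, α2 [3H]RX821002 and β [3H]dihydroalprenolol, all on rat cortex. D1 used [3H]SCH-23390 on rat striatum. D2 used [3H]raclopride on LtkhD2A cell membranes.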

[2] = biological target: T2, Adrenergic receptor alpha-2 (Rattus norvegicus, UniProt P22086+P19328+P22909); assay: Binding affinity against Alpha-2 adrenergic receptor in rat cortex using [3H]RX-821002 as the radioligand.; format: tissue-based, Brain; method in brief: as §1
T2 sequence (P22086 whole entry): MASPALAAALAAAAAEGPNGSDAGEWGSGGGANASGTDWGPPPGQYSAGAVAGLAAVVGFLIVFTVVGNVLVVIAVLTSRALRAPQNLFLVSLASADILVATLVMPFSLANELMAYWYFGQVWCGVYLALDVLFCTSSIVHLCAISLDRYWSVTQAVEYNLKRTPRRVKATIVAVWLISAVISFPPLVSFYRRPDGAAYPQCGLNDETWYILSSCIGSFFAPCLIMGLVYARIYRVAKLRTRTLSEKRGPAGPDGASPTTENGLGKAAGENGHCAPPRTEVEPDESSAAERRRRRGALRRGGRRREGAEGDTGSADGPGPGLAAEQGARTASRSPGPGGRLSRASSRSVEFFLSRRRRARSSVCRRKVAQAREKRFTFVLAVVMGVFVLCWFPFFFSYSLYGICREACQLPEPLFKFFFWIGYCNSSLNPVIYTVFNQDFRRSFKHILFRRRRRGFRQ
T2 sequence (P19328 whole entry): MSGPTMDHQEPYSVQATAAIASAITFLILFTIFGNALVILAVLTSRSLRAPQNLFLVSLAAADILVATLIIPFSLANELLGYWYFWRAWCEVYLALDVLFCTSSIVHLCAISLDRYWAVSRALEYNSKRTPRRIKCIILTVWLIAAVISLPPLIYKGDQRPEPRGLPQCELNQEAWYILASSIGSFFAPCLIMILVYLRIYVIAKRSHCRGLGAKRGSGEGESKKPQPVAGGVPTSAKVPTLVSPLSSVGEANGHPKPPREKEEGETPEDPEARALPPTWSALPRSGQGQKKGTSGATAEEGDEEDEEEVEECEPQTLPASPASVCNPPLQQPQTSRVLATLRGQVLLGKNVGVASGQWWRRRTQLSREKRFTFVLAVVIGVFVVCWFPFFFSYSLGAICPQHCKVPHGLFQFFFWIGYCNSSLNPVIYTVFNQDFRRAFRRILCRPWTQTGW
T2 sequence (P22909 whole entry): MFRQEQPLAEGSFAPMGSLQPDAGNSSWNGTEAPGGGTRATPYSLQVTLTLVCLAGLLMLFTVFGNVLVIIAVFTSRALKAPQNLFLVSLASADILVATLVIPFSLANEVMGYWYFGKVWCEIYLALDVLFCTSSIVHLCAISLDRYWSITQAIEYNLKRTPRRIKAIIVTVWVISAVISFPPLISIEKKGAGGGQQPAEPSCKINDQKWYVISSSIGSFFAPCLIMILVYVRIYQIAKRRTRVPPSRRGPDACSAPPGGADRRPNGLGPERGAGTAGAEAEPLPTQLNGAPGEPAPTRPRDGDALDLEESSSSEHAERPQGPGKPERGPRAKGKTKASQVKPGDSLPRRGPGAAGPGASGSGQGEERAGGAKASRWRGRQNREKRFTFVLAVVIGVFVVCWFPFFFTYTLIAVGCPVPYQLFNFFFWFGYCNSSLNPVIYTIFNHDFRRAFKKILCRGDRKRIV

[3] = species on record: Rattus norvegicus; assay: Percent control of the stimulation ratio S2 (second stimulation)/S1(first stimulation) at a concentration of 100 nM. (P<0.05); format: functional
[4] = Antagonism of the induced potentiation of K+ stimulated [3H]5-HT release from brain slices with 5-HT (1000 nM) at a concentration of 1000 nM.; format: functional, Rattus norvegicus
Method in brief: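 Rat occipital cortex slices (0.3 × 0.3 mm) were preloaded with [3H]-5-HT and superfused at 0.4 mL/min with oxygenated Krebs-Henseleit buffer, pH 7.4, containing 2.5 μM citalopram. After a 50 min wash, 4-min fractions were collected. 25 mM KCl was applied for 4 min at 62 min and again at 98 min. Test compound and 5-HT were given together in the same solution for 72 min. Fraction and slice radioactivity were counted by liquid scintillation. S2/S1 was expressed as % of control; Dunnett's t-test after ANOVA.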

[5] = species on record: Rattus norvegicus; assay: Percent control of the stimulation ratio S2 (second stimulation)/S1(first stimulation) at a concentration of 10 nM. (P>0.05); format: functional
[6] = Potentiation of K+ stimulated release of [3H]-5-HT from brain slices at a concentration of 10 nM. (activity expressed as ratio of S2 (second stimulation)/S1(first stimulation)); format: functional, Rattus norvegicus
Method in brief: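 Rat occipital cortex slices (0.3 × 0.3 mm) preloaded with [3H]-5-HT, superfused at 0.4 mL/min with oxygenated Krebs-Henseleit pH 7.4 containing 2.5 μM citalopram. Two 4-min 25 mM KCl pulses at 62 and 98 min, compound present for 72 min spanning S2. Fractional release counted by liquid scintillation. S2/S1 ratio reported, also as % of control; n=3–8.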

[7] = biological target: 5-hydroxytryptamine receptor 6 (Rattus norvegicus, UniProt P31388); assay: Binding affinity against 5-hydroxytryptamine 6 receptor from CHO cell membranes using [3H]5-HT as the radioligand.
Sequence of 5-hydroxytryptamine receptor 6 (P31388 whole entry): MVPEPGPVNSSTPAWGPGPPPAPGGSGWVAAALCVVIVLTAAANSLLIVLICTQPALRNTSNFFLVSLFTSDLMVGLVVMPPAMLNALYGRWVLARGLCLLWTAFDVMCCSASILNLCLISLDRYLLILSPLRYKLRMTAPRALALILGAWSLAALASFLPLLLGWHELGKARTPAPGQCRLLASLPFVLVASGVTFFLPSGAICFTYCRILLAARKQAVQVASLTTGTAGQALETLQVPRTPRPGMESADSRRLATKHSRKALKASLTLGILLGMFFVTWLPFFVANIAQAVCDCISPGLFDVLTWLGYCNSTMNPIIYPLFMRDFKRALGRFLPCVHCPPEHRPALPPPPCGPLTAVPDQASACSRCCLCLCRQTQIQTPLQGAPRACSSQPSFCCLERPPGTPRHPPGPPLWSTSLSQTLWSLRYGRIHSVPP
Method in brief: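 Binding by the Johansson et al. method. 5-HT2A used [3H]ketanserin and 5-HT2C used [3H]mesulergine, both on rat cortex. 5-HT6 and 5-HT7 used [3H]-5-HT on CHO cell membranes expressing the rat receptors.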

[8] = Antagonism of the induced potentiation of K+ stimulated [3H]5-HT release from brain slices with 5-HT (1000 nM) at a concentration of 1000nM, expressed as percent of control; format: functional, Rattus norvegicus; set-up: scale not given: the % may be the effect or the level left
Method in brief: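 Superfused rat occipital cortex slices (0.3 × 0.3 mm) preloaded with [3H]-5-HT; Krebs-Henseleit pH 7.4 with 2.5 μM citalopram, 0.4 mL/min. Two 4-min 25 mM KCl pulses (62 and 98 min). Compound and 5-HT were given in the same solution. Fractions and slices were counted by scintillation. S2/S1 is expressed as % of control.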

pKi [1] | Ki [2] [µM] | pKi [7] | Structure (SMILES) | Control [3] [%] | Ratio of stimulation [4] | Control [5] [%] | Potentiation [6] | Activity [8]
< 5.00 | > 10 |  | C1=C(CN2CCOCC2)COc2c1cccc2OC[C@@H]1CNCCO1.Cl |  |  |  |  | 
< 5.00 | > 10 | < 5.52 | C1=C(CN2CCOCC2)COc2c1cccc2OC[C@H]1CNCCO1.CS(=O)(=O)O | 131 | 1.12 and 0.8 | 115 | 1.11 | 149% and 107%
